# In ChEMBL document CHEMBL4052710 (Bioorg Med Chem Lett, 2017):
# Active and inactive are the calls of the source. The calls are words filed in the database; no cut-off is given here.
# How the values were obtained:
# NCI-H460 [1] = test: Growth inhibition of human H460 cells incubated for 72 hrs by CCK8 assay; type: functional, cell-based; conditions: NCI-H460, 72 h
# A549 [2] = test: Growth inhibition of human A549 cells incubated for 72 hrs by CCK8 assay; type: functional, cell-based; conditions: A549, 72 h
# T47D [3] = test: Growth inhibition of human T47D cells incubated for 72 hrs by CCK8 assay; type: functional, cell-based
# MCF7 = test: Growth inhibition of human MCF7 cells incubated for 72 hrs by CCK8 assay; type: functional, cell-based; conditions: MCF7, 72 h
# NCI-H1299 [4] = test: Growth inhibition of human H1299 cells incubated for 72 hrs by CCK8 assay; type: functional, cell-based; conditions: NCI-H1299, 72 h
# T47D [5] = test: Induction of apoptosis in human T47D cells assessed as late apoptotic cells level at 5 uM incubated for 48 hrs by annexin V-FITC and propidium iodide staining based flow cytometry (reference value: 0.48%); type: functional
# T47D [6] = test: Induction of apoptosis in human T47D cells assessed as viable cells level at 5 uM incubated for 48 hrs by annexin V-FITC and propidium iodide staining based flow cytometry (reference value: 96%); type: functional
# T47D [7] = test: Induction of apoptosis in human T47D cells assessed as necrotic cells level at 5 uM incubated for 48 hrs by annexin V-FITC and propidium iodide staining based flow cytometry (reference value: 2.79%); type: functional
# T47D [8] = test: Induction of apoptosis in human T47D cells assessed as early apoptotic cells level at 5 uM incubated for 48 hrs by annexin V-FITC and propidium iodide staining based flow cytometry (reference value: 0.75%); type: functional
# T47D [9] = test: Induction of cell cycle arrest in human T47D cells assessed as increase in G0/G1 phase accumulation incubated for 24 hrs by flow cytometry; type: functional, cell-based
# HeLa [10] = test: Growth inhibition of human HeLa cells incubated for 72 hrs at 10 uM by CCK8 assay; type: functional; conditions: read-out: GI
# Summary of the method: (§1)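 CCK8 viability assay on a panel of human cancer cell lines, with an initial screen at fixed concentrations of 1 µM and 10 µM.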
# OVCAR-5 [11] = test: Growth inhibition of human OVCAR5 cells incubated for 72 hrs at 1 uM by CCK8 assay; type: functional; conditions: OVCAR-5, 72 h, read-out: GI; summary of the method: as §1
# OVCAR-5 [12] = test: Growth inhibition of human OVCAR5 cells incubated for 72 hrs at 10 uM by CCK8 assay; type: functional; conditions: OVCAR-5, 72 h, read-out: GI; summary of the method: as §1
# NCI-H460 [13] = test: Growth inhibition of human H460 cells incubated for 72 hrs at 1 uM by CCK8 assay; type: functional; conditions: NCI-H460, 72 h, read-out: GI; summary of the method: as §1
# HeLa [14] = test: Growth inhibition of human HeLa cells incubated for 72 hrs at 1 uM by CCK8 assay; type: functional; conditions: read-out: GI; summary of the method: as §1
# T47D [15] = test: Growth inhibition of human T47D cells incubated for 72 hrs at 10 uM by CCK8 assay; type: functional; conditions: read-out: GI; summary of the method: as §1
# SiHa [16] = test: Growth inhibition of human SiHa cells incubated for 72 hrs at 10 uM by CCK8 assay; type: functional; conditions: read-out: GI; summary of the method: as §1
# NCI-H1299 [17] = test: Growth inhibition of human H1299 cells incubated for 72 hrs at 1 uM by CCK8 assay; type: functional; conditions: NCI-H1299, 72 h, read-out: GI; summary of the method: as §1
# NCI-H460 [18] = test: Growth inhibition of human H460 cells incubated for 72 hrs at 10 uM by CCK8 assay; type: functional; conditions: NCI-H460, 72 h, read-out: GI; summary of the method: as §1
# NCI-H1299 [19] = test: Growth inhibition of human H1299 cells incubated for 72 hrs at 10 uM by CCK8 assay; type: functional; conditions: NCI-H1299, 72 h, read-out: GI; summary of the method: as §1
# T47D [20] = test: Growth inhibition of human T47D cells incubated for 72 hrs at 1 uM by CCK8 assay; type: functional; conditions: read-out: GI; summary of the method: as §1
# A549 [21] = test: Growth inhibition of human A549 cells incubated for 72 hrs at 10 uM by CCK8 assay; type: functional; conditions: A549, 72 h, read-out: GI; summary of the method: as §1
# SiHa [22] = test: Growth inhibition of human SiHa cells incubated for 72 hrs at 1 uM by CCK8 assay; type: functional; conditions: read-out: GI; summary of the method: as §1
# A549 [23] = test: Growth inhibition of human A549 cells incubated for 72 hrs at 1 uM by CCK8 assay; type: functional; conditions: A549, 72 h, read-out: GI; summary of the method: as §1
# [24] = biological target: Vascular endothelial growth factor receptor 2 (Homo sapiens, UniProt P35968); test: Inhibition of human VEGFR2 at 1 uM by enzymatic radiometric assay
# Sequence of Vascular endothelial growth factor receptor 2 (P35968 whole entry): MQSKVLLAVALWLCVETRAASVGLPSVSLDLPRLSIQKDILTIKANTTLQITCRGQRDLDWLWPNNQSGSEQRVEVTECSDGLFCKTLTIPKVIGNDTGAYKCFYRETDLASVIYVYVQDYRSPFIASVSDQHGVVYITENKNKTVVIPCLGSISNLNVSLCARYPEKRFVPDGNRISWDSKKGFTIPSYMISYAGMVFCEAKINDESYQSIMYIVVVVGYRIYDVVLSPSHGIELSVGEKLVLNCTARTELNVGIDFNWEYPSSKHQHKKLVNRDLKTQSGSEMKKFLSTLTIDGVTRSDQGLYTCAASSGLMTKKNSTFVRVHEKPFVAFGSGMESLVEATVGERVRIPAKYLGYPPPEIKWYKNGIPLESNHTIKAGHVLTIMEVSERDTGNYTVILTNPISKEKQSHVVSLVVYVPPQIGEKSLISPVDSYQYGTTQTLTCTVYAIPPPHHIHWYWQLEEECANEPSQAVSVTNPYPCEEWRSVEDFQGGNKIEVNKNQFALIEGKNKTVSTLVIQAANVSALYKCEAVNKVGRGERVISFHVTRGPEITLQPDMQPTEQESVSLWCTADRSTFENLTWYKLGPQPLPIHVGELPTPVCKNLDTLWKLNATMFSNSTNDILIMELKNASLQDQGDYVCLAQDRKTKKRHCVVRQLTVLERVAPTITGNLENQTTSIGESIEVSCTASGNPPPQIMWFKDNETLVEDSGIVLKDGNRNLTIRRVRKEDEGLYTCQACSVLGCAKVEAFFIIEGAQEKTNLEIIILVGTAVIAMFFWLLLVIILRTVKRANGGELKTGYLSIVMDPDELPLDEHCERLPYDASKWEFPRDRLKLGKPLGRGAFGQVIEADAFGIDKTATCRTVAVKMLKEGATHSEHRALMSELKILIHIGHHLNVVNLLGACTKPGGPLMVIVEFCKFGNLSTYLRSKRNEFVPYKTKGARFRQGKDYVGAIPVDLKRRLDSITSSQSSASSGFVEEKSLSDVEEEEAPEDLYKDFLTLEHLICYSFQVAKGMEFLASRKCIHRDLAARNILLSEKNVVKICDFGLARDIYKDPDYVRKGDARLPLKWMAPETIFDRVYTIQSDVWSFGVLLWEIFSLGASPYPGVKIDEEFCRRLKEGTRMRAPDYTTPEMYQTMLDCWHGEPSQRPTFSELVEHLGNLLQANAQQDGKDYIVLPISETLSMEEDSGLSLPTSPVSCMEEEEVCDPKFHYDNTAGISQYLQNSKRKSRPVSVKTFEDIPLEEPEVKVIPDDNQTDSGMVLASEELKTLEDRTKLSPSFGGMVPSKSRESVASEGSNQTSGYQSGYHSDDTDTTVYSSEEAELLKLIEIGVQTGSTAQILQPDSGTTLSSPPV
# [25] = biological target: CDK4/Cyclin D3 (Homo sapiens) (UniProt P11802+P30281); test: Inhibition of human CDK4/CyclinD3 at 1 uM by enzymatic radiometric assay; type: protein-complex assay
# Summary of the method: (§2)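 Kinase panel run through the Eurofins KinaseProfiler, with compound at a fixed 1 µM. Values are means of two independent experiments.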
# [26] = biological target: CDK9/cyclin T1 (Homo sapiens) (UniProt O60563+P50750); test: Inhibition of human CDK9/CyclinT1 at 1 uM by enzymatic radiometric assay; type: protein-complex assay
# [27] = biological target: T1, Cyclin-dependent kinase 5/CDK5 activator 1 (Homo sapiens) (UniProt Q00535+Q15078); test: Inhibition of human CDK5/p25 at 1 uM by enzymatic radiometric assay; type: protein-complex assay
# T1 sequence (Q00535 whole entry): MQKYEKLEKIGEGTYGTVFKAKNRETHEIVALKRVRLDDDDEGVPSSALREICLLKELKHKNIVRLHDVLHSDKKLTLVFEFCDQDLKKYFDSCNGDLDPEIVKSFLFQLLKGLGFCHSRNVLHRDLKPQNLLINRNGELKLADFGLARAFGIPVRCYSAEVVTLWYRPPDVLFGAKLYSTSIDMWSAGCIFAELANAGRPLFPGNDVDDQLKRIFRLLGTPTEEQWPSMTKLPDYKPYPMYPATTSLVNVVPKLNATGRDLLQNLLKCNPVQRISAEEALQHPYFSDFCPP
# T1 sequence (Q15078 99-307 partner limits assumed): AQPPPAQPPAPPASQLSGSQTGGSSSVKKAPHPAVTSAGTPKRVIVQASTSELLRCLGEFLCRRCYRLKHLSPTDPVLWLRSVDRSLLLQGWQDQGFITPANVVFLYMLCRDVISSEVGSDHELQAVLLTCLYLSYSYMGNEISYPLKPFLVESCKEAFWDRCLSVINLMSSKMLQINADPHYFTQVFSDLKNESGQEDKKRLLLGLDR
# [28] = biological target: Cyclin-dependent kinase 1/cyclin B1 (Homo sapiens) (UniProt P06493+P14635); test: Inhibition of human CDK1/CyclinB at 1 uM by enzymatic radiometric assay; type: protein-complex assay; summary of the method: as §2
# [29] = biological target: CDK2/Cyclin A2 (Homo sapiens) (UniProt P24941+P20248); test: Inhibition of human CDK2/CyclinA at 1 uM by enzymatic radiometric assay; type: protein-complex assay; summary of the method: as §2
# [30] = biological target: CDK7/Cyclin H/MNAT1 (Homo sapiens) (UniProt P51946+P50613+P51948); test: Inhibition of human CDK7/CyclinH/MAT1 at 1 uM by enzymatic radiometric assay; type: protein-complex assay
# [31] = biological target: CDK3/Cyclin E (Homo sapiens) (UniProt P24864+Q00526); test: Inhibition of human CDK3/CyclinE at 1 uM by enzymatic radiometric assay; type: protein-complex assay; summary of the method: as §2
# Sequence of CDK3/Cyclin E (Homo sapiens) (P24864 whole entry, looked up): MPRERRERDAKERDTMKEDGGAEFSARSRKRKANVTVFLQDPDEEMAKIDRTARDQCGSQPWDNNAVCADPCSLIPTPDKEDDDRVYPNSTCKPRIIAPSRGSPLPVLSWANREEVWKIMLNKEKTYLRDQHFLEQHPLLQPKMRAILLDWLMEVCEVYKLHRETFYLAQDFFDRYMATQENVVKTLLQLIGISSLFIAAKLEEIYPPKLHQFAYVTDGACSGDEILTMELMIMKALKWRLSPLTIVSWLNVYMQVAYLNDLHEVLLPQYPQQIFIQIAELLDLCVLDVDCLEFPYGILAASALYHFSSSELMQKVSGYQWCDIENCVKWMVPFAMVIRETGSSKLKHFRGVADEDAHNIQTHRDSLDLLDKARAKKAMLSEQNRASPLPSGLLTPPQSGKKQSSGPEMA
# Sequence of CDK3/Cyclin E (Homo sapiens) (Q00526 whole entry, looked up): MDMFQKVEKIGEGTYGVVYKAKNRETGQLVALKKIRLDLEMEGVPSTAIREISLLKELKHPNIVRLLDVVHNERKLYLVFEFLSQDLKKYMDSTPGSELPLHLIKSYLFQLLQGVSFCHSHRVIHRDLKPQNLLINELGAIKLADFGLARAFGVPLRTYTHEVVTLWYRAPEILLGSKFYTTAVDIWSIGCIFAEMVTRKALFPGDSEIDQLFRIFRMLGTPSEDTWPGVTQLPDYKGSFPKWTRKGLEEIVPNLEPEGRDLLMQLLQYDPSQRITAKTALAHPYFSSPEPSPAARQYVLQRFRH
# [32] = biological target: CDK12/Cyclin K (Homo sapiens) (UniProt O75909+Q9NYV4); test: Inhibition of human CDK12/CyclinK at 1 uM by enzymatic radiometric assay; type: protein-complex assay; summary of the method: as §2
# Sequence of CDK12/Cyclin K (Homo sapiens) (O75909 whole entry, looked up): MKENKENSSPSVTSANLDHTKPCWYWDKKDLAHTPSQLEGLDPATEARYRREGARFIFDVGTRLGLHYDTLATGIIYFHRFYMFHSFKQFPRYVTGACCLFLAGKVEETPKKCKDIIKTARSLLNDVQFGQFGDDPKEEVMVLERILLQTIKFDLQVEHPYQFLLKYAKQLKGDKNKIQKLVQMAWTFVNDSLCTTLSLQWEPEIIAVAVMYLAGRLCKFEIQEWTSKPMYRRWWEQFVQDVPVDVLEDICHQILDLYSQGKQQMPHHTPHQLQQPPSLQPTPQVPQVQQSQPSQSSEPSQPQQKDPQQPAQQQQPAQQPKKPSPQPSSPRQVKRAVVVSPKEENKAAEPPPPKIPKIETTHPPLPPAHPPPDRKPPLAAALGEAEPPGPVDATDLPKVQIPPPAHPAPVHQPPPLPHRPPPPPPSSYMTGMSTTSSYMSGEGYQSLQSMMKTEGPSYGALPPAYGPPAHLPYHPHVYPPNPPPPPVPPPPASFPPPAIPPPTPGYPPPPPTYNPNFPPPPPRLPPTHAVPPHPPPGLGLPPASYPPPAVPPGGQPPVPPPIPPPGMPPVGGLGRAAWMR
# Sequence of CDK12/Cyclin K (Homo sapiens) (Q9NYV4 whole entry, looked up): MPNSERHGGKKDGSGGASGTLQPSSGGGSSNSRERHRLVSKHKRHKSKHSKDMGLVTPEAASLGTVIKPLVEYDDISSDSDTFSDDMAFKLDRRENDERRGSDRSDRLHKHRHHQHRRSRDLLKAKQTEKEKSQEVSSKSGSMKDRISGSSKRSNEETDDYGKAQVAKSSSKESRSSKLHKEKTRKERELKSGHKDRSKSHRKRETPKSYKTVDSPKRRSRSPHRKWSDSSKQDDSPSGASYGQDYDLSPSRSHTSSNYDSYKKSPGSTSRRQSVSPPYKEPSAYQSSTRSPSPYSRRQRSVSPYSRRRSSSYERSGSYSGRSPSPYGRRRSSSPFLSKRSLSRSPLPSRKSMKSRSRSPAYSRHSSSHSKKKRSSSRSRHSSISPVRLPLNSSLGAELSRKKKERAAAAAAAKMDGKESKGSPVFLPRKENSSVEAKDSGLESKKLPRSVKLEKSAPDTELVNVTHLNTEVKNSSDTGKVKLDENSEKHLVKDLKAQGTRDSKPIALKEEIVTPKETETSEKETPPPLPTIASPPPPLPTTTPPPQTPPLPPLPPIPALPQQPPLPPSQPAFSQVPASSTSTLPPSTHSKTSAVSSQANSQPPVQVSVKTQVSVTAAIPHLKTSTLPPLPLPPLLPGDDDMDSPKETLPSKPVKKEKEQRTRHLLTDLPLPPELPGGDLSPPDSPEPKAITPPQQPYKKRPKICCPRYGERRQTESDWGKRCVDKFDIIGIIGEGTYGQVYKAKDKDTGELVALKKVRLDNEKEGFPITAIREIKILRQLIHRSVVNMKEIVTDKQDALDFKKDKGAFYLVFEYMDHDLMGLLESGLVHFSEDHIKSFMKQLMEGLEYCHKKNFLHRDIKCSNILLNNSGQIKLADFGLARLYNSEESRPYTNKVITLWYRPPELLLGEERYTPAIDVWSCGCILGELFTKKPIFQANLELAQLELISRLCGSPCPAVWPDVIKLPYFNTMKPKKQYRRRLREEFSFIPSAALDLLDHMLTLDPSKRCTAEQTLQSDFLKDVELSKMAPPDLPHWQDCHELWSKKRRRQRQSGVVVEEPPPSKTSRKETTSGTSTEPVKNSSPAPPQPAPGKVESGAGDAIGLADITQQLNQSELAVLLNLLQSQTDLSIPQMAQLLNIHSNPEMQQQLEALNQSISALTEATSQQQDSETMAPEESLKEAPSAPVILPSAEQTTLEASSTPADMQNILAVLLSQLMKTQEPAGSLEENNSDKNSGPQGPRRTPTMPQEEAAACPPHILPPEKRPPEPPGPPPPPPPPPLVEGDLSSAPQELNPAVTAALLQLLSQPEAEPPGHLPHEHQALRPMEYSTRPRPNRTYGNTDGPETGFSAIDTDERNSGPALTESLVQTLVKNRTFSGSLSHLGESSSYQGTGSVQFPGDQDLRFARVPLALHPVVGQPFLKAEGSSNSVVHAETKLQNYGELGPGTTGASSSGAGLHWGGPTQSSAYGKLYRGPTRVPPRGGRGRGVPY
# [33] = biological target: T1, Cyclin-dependent kinase 5/CDK5 activator 1 (Homo sapiens); test: Inhibition of human CDK5/p35 at 1 uM by enzymatic radiometric assay; type: protein-complex assay
# [34] = biological target: Cyclin-dependent kinase 2/cyclin E1 (Homo sapiens) (UniProt P24864+P24941); test: Inhibition of human CDK2/CyclinE at 1 uM by enzymatic radiometric assay; type: protein-complex assay; summary of the method: as §2
# [35] = biological target: CDK6/cyclin D3 (Homo sapiens) (UniProt P30281+Q00534); test: Inhibition of human CDK6/CyclinD3 at 1 uM by enzymatic radiometric assay; type: protein-complex assay
# [36] = biological target: CDK18/Cyclin Y (Homo sapiens) (UniProt Q07002+Q8ND76); test: Inhibition of human CDK18/CyclinY at 1 uM by enzymatic radiometric assay; type: protein-complex assay; summary of the method: as §2
SMILES,IC50 (NCI-H460 [1]) [µM],IC50 (A549 [2]) [µM],IC50 (MCF7) [µM],IC50 (NCI-H1299 [4]) [µM],inhibition of growth at 10 µM (HeLa [10]) [%],inhibition of growth at 1 µM (OVCAR-5 [11]) [%],inhibition of growth at 10 µM (OVCAR-5 [12]) [%],inhibition of growth at 1 µM (NCI-H460 [13]) [%],inhibition of growth at 1 µM (HeLa [14]) [%],inhibition of growth at 10 µM (T47D [15]) [%],inhibition of growth at 10 µM (SiHa [16]) [%],inhibition of growth at 1 µM (NCI-H1299 [17]) [%],inhibition of growth at 10 µM (NCI-H460 [18]) [%],inhibition of growth at 10 µM (NCI-H1299 [19]) [%],inhibition of growth at 1 µM (T47D [20]) [%],inhibition of growth at 10 µM (A549 [21]) [%],inhibition of growth at 1 µM (SiHa [22]) [%],inhibition of growth at 1 µM (A549 [23]) [%],inhibition [24] [%],inhibition [25] [%],further results
COc1cc2nccc(Oc3ccc(NC(=O)C4(C(=O)Nc5ccc(F)cc5)CC4)cc3)c2cc1OC [CABOZANTINIB],5.67,4.45,2.89,1.92,–,–,–,–,–,–,–,–,–,–,–,–,–,–,–,–,IC50 (T47D [3]): 4.45 µM
CN(C)C(=O)c1cc2cnc(Nc3ccc(N4CCNCC4)cn3)nc2n1C1CCCC1 [RIBOCICLIB],> 10,> 10,> 10,7.64,–,–,–,–,–,–,–,–,–,–,–,–,–,–,–,–,Activity (T47D [5]): 2.91%; Activity (T47D [6]): 94.8%; Activity (T47D [7]): 1.94%; Activity (T47D [8]): 0.34%; Activity (T47D [9]): Active
Nc1ccc(NC(=O)C2(C(=O)Nc3ccc(F)cc3)CC2)cc1F,–,–,–,–,71.8,6.7,9.7,26.7,14,30.4,36,46.2,62.9,59.2,5.6,14.6,21.7,16.3,–,–,–
CN(C)C(=O)c1cc2cnc(Nc3ccc(NC(=O)C4(C(=O)Nc5ccc(Cl)c(C(F)(F)F)c5)CC4)cc3)nc2n1C1CCCC1,–,–,–,–,55.6,-2.4,48,2.1,16.5,55.8,61.1,39.5,91.9,90.4,6.9,88.1,-11.2,1.1,4,24,–
CN(C)C(=O)c1cc2cnc(Nc3ccc(NC(=O)C4(C(=O)Nc5ccc(O)cc5)CC4)cc3)nc2n1C1CCCC1,–,–,–,–,99.9,80.7,90.9,90.4,62.3,95.8,94.3,87.4,104,89.7,91.5,94.4,69.5,93.6,36,95,inhibition [26]: 26%; inhibition [27]: 94%; inhibition [28]: 90%; inhibition [29]: 90%; inhibition [30]: -9%; inhibition [31]: 89%; inhibition [32]: 23%; inhibition [33]: 88%; inhibition [34]: 88%; inhibition [35]: 86%; inhibition [36]: 0%
